From paper PMC10849882 (The Journal of Cell Biology, 2024) come the findings set out here.

Test [1] deals with IMPDH1(595)-WT (Homo sapiens, UniProt P20839). Put plainly: IMPDH1 activity assay, GTP inhibition. Type of test: biochemical. In a few lines:
(§1)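 Recombinant human retinal-variant enzyme (E. coli BL21(DE3), 6xHis-SUMO tag removed by ULP1, gel filtration). Enzyme diluted ≥100-fold to 1 µM in pH 7.0 HEPES/KCl/DTT buffer. Preincubated 30 min at 20°C with 1 mM ATP, 1 mM IMP, 1 mM MgCl2 and varying GTP. Started with 300 µM NAD+. NADH read at A340, 25°C, each minute for 15 min. Rate from a 2–7 min slope. Triplicate; four-parameter variable-slope fit with 90% CI.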

In test [2] the target is IMPDH1(595)-S477D (Homo sapiens, UniProt P20839, S477D). Nature of the test: IMPDH1 activity assay, GTP inhibition. In kind it is biochemical. In a few lines: as §1
Chain of IMPDH1(595)-S477D (P20839 1-509 S477D): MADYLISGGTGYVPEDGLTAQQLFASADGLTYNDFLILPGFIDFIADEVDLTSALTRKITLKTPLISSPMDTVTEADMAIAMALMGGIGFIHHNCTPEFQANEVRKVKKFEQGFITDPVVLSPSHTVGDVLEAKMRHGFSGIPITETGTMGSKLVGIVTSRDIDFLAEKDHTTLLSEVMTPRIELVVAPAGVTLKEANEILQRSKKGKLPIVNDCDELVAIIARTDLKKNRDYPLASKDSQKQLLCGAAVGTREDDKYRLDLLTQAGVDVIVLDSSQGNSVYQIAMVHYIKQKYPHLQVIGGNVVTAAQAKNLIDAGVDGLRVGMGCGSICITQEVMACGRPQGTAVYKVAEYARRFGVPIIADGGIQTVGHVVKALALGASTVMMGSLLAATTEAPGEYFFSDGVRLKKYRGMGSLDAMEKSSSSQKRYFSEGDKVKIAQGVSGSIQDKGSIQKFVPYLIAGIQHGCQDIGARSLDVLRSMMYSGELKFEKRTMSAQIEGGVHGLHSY
Test [3] addresses IMPDH1(595)-Y12A (Homo sapiens, UniProt P20839, Y12A). Nature of the test: IMPDH1 activity assay, GTP inhibition. Type of test: biochemical. In a few lines:
(§2)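 Enzyme at 1 µM in pH 7.0 HEPES/KCl/DTT activity buffer, preincubated 30 min at 20°C with 1 mM ATP, 1 mM IMP, 1 mM MgCl2 and graded GTP. Reaction started with 300 µM NAD+. NADH followed at 340 nm (25°C, per minute, 15 min) against a standard curve. Specific activity from the 2–7 min slope; three measurements per point. IC50 and Hill coefficient from a least-squares four-parameter fit, 90% confidence intervals.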

For test [4], the target named is IMPDH1(595)-Y12A-S477D (Homo sapiens, UniProt P20839, S477D/Y12A). Nature of the test: IMPDH1 activity assay, GTP inhibition. In kind it is biochemical. In a few lines:
as §2

The target in test [5] is IMPDH1(546)-WT (Homo sapiens, UniProt P20839). Nature of the test: IMPDH1 activity assay, GTP inhibition. In kind it is biochemical. In a few lines: as §1
Chain of IMPDH1(546)-WT (P20839 1-509 limits assumed): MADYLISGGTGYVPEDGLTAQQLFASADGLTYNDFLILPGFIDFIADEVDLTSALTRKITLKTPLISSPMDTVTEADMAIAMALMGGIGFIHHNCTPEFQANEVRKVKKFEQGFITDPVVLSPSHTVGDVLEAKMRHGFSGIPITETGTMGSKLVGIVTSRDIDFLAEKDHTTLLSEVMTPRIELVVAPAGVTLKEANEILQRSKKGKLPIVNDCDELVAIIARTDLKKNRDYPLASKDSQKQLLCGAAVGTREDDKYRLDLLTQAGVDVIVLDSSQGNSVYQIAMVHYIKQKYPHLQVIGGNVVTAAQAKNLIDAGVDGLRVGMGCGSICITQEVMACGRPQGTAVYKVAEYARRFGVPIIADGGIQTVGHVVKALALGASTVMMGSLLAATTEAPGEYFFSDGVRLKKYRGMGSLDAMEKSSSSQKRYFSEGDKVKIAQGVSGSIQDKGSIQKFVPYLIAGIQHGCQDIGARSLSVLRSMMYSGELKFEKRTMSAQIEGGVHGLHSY
Test [6] concerns the target IMPDH1(546)-S477D (Homo sapiens, UniProt P20839, S477D). Put plainly: IMPDH1 activity assay, GTP inhibition. Type of test: biochemical. In a few lines:
as §1

Test [7] concerns the target IMPDH1(546)-Y12A (Homo sapiens, UniProt P20839, Y12A). Put plainly: IMPDH1 activity assay, GTP inhibition. In kind it is biochemical. The method, boiled down: as §2
Test [8] deals with IMPDH1(546)-Y12A-S477D (Homo sapiens, UniProt P20839, S477D/Y12A). Nature of the test: IMPDH1 activity assay, GTP inhibition. Type of test: biochemical. In a few lines:
as §2

The test system of test [9] is HeLa cells. Nature of the test: Ribavirin-induced IMPDH filament assembly in cells, immunofluorescence. In kind it is cell-based, human. To be noted: 1 mM ribavirin for 2 h. The method, boiled down: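 HeLa (ATCC CCL-2) in DMEM/10% FBS, 37°C, 5% CO2. Seeded 4×10^4 cells/well on chambered glass slides and transfected next day with 328 ng plasmid (TransIT-HeLaMONSTER). After 48 h, fixed in 4% paraformaldehyde and Triton-permeabilised. Stained with anti-IMPDH2 (endogenous plus transfected), anti-FLAG and DAPI. Imaged by widefield 40×. Two biological replicates, ≥100 cells counted per condition.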

The mark [10] stands for this setting: Hill coefficient of GTP inhibition curve.

Chain of IMPDH1(546)-Y12A-S477D (P20839 1-509 Y12A/S477D): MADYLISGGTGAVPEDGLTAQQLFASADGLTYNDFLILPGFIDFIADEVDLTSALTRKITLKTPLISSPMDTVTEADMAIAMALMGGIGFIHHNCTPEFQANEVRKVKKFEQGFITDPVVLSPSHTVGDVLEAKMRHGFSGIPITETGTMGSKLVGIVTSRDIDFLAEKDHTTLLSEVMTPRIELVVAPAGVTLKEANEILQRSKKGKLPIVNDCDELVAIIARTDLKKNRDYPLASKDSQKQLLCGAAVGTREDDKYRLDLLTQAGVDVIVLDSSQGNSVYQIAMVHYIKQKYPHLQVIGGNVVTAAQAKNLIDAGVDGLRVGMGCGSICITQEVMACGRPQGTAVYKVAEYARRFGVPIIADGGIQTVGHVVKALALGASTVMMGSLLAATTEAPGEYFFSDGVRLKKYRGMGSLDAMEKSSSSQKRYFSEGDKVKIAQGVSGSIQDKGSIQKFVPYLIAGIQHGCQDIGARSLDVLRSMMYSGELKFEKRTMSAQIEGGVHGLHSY
Chain of IMPDH1(595)-Y12A-S477D (P20839 1-509 Y12A/S477D): as above
Chain of IMPDH1(546)-Y12A (P20839 1-509 Y12A): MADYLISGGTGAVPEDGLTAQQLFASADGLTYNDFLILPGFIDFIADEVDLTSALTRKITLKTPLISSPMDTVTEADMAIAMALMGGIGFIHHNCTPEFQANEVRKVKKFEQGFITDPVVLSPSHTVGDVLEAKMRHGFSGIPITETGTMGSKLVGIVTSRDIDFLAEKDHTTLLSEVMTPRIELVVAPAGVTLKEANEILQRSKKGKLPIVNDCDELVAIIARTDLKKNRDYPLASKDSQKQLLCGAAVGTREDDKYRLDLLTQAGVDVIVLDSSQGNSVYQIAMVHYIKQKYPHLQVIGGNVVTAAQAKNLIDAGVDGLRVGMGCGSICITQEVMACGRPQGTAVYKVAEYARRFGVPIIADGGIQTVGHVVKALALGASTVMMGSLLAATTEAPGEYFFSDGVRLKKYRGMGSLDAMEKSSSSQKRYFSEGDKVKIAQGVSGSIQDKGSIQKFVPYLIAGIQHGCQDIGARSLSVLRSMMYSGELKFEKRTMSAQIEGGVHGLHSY
Chain of IMPDH1(595)-Y12A (P20839 1-509 Y12A): as above
Chain of IMPDH1(546)-S477D (P20839 1-509 S477D): as the sequence (P20839 1-509 S477D) above
Chain of IMPDH1(595)-WT (P20839 1-558 isoform P20839-3 limits assumed): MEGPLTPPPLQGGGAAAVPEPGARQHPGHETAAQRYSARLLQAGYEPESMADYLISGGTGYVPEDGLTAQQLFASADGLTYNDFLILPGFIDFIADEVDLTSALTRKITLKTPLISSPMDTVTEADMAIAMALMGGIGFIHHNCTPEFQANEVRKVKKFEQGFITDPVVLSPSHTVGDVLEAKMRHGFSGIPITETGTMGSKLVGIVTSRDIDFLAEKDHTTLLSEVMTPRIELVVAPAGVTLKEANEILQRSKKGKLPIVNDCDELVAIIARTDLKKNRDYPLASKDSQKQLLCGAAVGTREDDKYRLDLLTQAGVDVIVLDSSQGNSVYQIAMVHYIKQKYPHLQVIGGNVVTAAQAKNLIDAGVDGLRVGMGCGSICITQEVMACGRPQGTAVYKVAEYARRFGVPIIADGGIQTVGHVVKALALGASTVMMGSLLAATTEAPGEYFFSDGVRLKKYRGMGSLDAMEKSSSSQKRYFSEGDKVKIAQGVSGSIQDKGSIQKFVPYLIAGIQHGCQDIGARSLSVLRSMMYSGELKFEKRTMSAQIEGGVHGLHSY

As a reminder, the IC50 is the point on the concentration scale where inhibition reaches its midpoint. On to `Nc1nc2c(ncn2[C@@H]2O[C@H](COP(=O)(O)OP(=O)(O)OP(=O)(O)O)[C@@H](O)[C@H]2O)c(=O)[nH]1` [GTP, guanosine triphosphate], for which the IC50 came to 1150 µM in test [1]; 603 µM in test [2]; 473 µM in test [3]; 464 µM in test [4]; 757 µM in [5]; 486 µM in test [6]. Besides, the IC50 in test [7] was 538 µM; in test [8], 458 µM. Further, the Hill best-fit in test [1] (setting [10]) is 2.3; in test [2] (setting [10]), 3.7; in test [3] (setting [10]), 4.5; in [4] (setting [10]), 4.1; in test [5] (setting [10]), 4.6; in [6] (setting [10]), 3.7. Further, the Hill best-fit is on record as 4.0 in test [7] (setting [10]) and 4.2 in test [8] (setting [10]).

Consider `NC(=O)c1ncn([C@@H]2O[C@H](CO)[C@@H](O)[C@H]2O)n1` [ribavirin], for which the “Percentage of transfected cells containing filaments” value came out at 100% in [9] (cells transfected with FLAG-tagged IMPDH1(546)-S477A), 2% in [9] (cells transfected with FLAG-tagged IMPDH1(546)-S477D) and 2% in test [9] (cells transfected with FLAG-tagged IMPDH1(595)-S477D).
